Bioassay records as filed in PubChem BioAssay.
A selection: hits, their analogues and other compounds. The true share with any hit is near 2.9%.
DENV2 CPE: protects cells from dengue virus 2 cytopathic effect; DENV2-infected cells, cytopathic effect rescue, plate reader; 1.7% of 350,000 active; CPE inhibition, % at 9.99 µM; in the data active means CPE inhibition above about 20%, passing the limit was not always enough; inconclusive means no clear call, values can overlap the other calls; tested in BHK-21 cells
CAL PDZ FP-1: inhibitors of human CAL PDZ peptide binding; Q9HD26; 0.92% of 300,000 active; purified CAL PDZ, TMR-peptide fluorescence polarization, 1 h; inhibition, % at 24.9 µM;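 active means mean inhibition of at least 30% with at least half of replicates also reaching 30%; inconclusive means no clear call, values can overlap the other calls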
S100A4 MyoIIA: inhibitors of human S100A4 binding to myosin IIA peptide; S100A4/TAMRA-MyoIIA peptide fluorescence polarization; AID 652163; 0.14% of 360,000 active; inhibition, % at 10.7 µM;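 active means mean inhibition of at least 70% across replicates, with every replicate also reaching that level; inconclusive means mean inhibition reaches 70% but some replicates fall short; inactive means mean inhibition below 70%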
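assay system = human S100A4 monomer with TAMRA-labelled myosin IIA peptide | also added = labelled myosin peptide probe, 5 nM | incubation = 5 min between mix addition and reading | control set = DMSO and TFP controls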
ERAP1 HTS inh: ERAP1 (human) enzyme inhibition; recombinant ERAP1, Leu-AMC fluorescence, 60 min; inhibition, % at 10.7 µM; 0.15% of 340,000 active; AID 652197;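 active means mean replicate inhibition of at least 30%, or all replicates individually reaching that 30% level; inactive means mean below 30% and not every replicate reaching it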
SIRT5 block: blocks human SIRT5 desuccinylation of peptide; Q9NXA8; inhibition, % at 15 µM; Purified SirT5, succinyl-peptide AMC, trypsin-coupled fluorescence; AID 652115; 1.1% of 330,000 active; in the data active means inhibition above about 15%; inconclusive means no clear call, values can overlap the other calls
CAL PDZ FP-2: human CAL PDZ-peptide interaction inhibition; 0.02% of 330,000 active; inhibition, % at 20 µM; purified CAL PDZ, TMR-peptide fluorescence polarization, 1 h; Q9HD26; AID 504414;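 active means highest replicate inhibition of at least 40%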
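Material: tagged CAL PDZ domain; buffer or medium: 25 mM sodium phosphate pH 7.4, 150 mM NaCl, TCEP, IgG, Thesit; compound dosing: single point, 20 µM; schedule: 1 h incubation at room temperature before polarization reading; measured by: FP readout, S and P plane fluorescence; read-out basis: percent inhibition from loss of millipolarization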
Hits are given with their value; 0 = inactive; ? = inconclusive; - = no result shown; + = active, no number; ! = not active in a repeat.

SMILES	DENV2 CPE	CAL PDZ FP-1	S100A4 MyoIIA	ERAP1 HTS inh	SIRT5 block	CAL PDZ FP-2
COc1ccc(S(=O)(=O)N(C)C[C@H]2OCCCC[C@@H](C)Oc3ccc(NS(=O)(=O)c4ccc(C)cc4)cc3C(=O)N([C@H](C)CO)C[C@@H]2C)cc1	0	-	0	0	0	-
Cc1ccc(C(=O)Nc2ccc(S(=O)(=O)NCc3ccco3)cc2)cc1	-	-	-	-	-	0
C[C@@H]1CN([C@@H](C)CO)C(=O)c2cc(C#Cc3ccccc3F)cnc2O[C@@H]1CN(C)C(=O)C1CCCCC1	0	-	0	0	0	-
COc1ccc2c3c([nH]c2c1)[C@H](CO)N(C(C)=O)CC31CCN(C(=O)CN2CCOCC2)CC1	?	-	0	0	0	-
CCOCCCNC(=O)c1ccc2c(=O)n(Cc3ccc4c(c3)OCO4)c(=S)[nH]c2c1	0	37	0	0	0	0
Cc1ccc(S(=O)(=O)Nc2ccc3c(c2)C(=O)N([C@H](C)CO)C[C@@H](C)[C@H](CN(C)S(=O)(=O)c2ccc(Cl)cc2)O3)cc1	43	-	0	0	16	-
COc1ccccc1/C=C/C(=O)NCC(=O)N/N=C/c1ccccc1	0	0	0	0	0	0
COc1cccc(CNC(=O)C[C@H]2C=C[C@H](NC(=O)C3CCOCC3)[C@@H](CO)O2)c1	20.8	-	0	0	0	-
Cc1ccc(CNc2nc(N)c([N+](=O)[O-])c(NCCO)n2)cc1	0	62	0	0	0	0
O=C(Nc1ccnn1C1CCN(C(=O)c2ccc(C(F)(F)F)cc2)CC1)C1CC1	0	0	0	0	22.6	0
C[C@@H]1CCCCO[C@@H](CN(C)C(=O)CCCN(C)C)[C@H](C)CN([C@@H](C)CO)C(=O)c2cc(NS(=O)(=O)c3cccs3)ccc2O1	-	-	0	0	0	-
Cn1c(N)c(C(=O)CSc2nnnn2-c2ccccc2)c(=O)n(C)c1=O	0	0	0	-	0	0
C[C@H](NC(=O)C[C@H]1C=C[C@@H](NC(=O)Cc2ccccn2)[C@H](CO)O1)c1ccccc1	0	-	0	0	0	-
CCOc1ccc(S(=O)(=O)Nc2ccc3c(c2)OCO3)c2cccnc12	-	0	-	-	-	0
CCOc1ccc(CN2C(=O)c3ccccc3C2=O)cc1C(=O)Nc1nnc(SCC)s1	-	-	-	-	-	0
O=C(CSc1n[nH]c(-c2ccco2)n1)Nc1ccc(Br)cc1	30	0	0	0	0	0
COc1ccc(NC(=O)Nc2ccc3c(c2)C(=O)N([C@@H](C)CO)C[C@@H](C)[C@H](CN(C)Cc2ccccc2)O3)cc1	0	-	0	0	0	-
O=C(NNC(=O)c1n[nH]c(=O)c2ccccc12)c1ccc(Br)cc1	0	109	0	0	0	0
C[C@@H]1CN([C@H](C)CO)C(=O)c2cccc(NC(=O)CCCCCC(=O)Nc3ccccc3N)c2O[C@H]1CN(C)S(=O)(=O)c1cccs1	0	-	74.0	0	0	-
O=S(=O)(Cc1ccccc1)N1CCCCN2[C@H](CO)[C@@H](c3ccc(-c4ccc(F)cc4)cc3)[C@H]2C1	40.9	-	0	0	0	-
COCC(=O)N1CC(=O)N2[C@@H](CO)[C@@H](c3ccc(C#Cc4cccc(OC)c4)cc3)[C@@H]2C1	0	-	0	0	0	-
O=C(c1ccccc1)N1CC2(C1)[C@H](c1ccccc1)[C@H](CO)N2Cc1ccccn1	0	-	0	0	0	-
C[C@H]1CN([C@@H](C)CO)C(=O)Cc2cc(NC(=O)Nc3cccc4ccccc34)ccc2O[C@@H]1CN(C)Cc1ccc(Cl)c(Cl)c1	0	-	0	0	15.8	-
CCC(=O)N1CCCCN2[C@H](CO)[C@H](c3ccc(C#Cc4ccccc4)cc3)[C@@H]2C1	0	-	0	0	0	-
O=C(NCc1ccccc1)[C@@H]1CCCN1C(=O)[C@@H](NS(=O)(=O)c1ccc(F)cc1F)c1ccccc1	0	-	0	0	0	-
SMILES	DENV2 CPE	CAL PDZ FP-1	S100A4 MyoIIA	ERAP1 HTS inh	SIRT5 block	CAL PDZ FP-2
C[C@H](CO)N1C[C@H](C)[C@H](CN(C)CC2CCOCC2)Oc2ncc(C#C[C@@H](C)O)cc2C1=O	0	-	0	0	0	-
Cc1cc2c(cc1C)C(=O)C(Br)=C(N)C2=O	0	0	0	0	0	0
Cc1ccc(S(=O)(=O)Nc2ccc3c(c2)C(=O)N([C@H](C)CO)C[C@H](C)[C@H](CN(C)Cc2ccc(C(=O)O)cc2)O3)cc1	0	-	0	0	0	-
CCCNC(=O)N1C[C@H](O)COC[C@@H]2O[C@@H](CC(=O)N3CCCCC3)CC[C@H]21	0	-	0	0	0	-
COc1cc(C(=O)OCC(=O)N2CCCCC2C)ccc1OCc1c(C)noc1C (stereo unspecified)	0	45.7	0	0	0	0
COc1ccccc1/C=C/C(=O)NCC(=O)N/N=C/c1ccc(C)o1	0	-	0	0	100	0
COc1ccc(C(N)c2csc(Nc3cc(Oc4ccccc4)ncn3)n2)cc1 (stereo unspecified)	53	-	0	0	0	-
O=C1c2ccccc2NC(c2cccc(O)c2)N1NS(=O)(=O)c1ccccc1 (stereo unspecified)	0	0	0	38	0	0
COc1cc(/C=N/Nc2nc(C)cc(C)n2)ccc1O	0	-	0	0	0	-
CC(=O)C1=C(O)C(=O)N(CCc2ccccc2)C1c1ccccc1[N+](=O)[O-] (stereo unspecified)	31	0	0	0	0	0
C[C@H](CO)N1C[C@H](C)[C@@H](CN(C)CC2CCCCC2)Oc2ccc(NC(=O)Nc3ccc4c(c3)OCO4)cc2CC1=O	29	-	0	0	16	-
C=CCNC(=O)CNS(=O)(=O)c1ccc(F)cc1	0	0	0	0	17.8	0
Cc1cn([C@H]2C[C@H](O)[C@@H](CNCc3ccc4ncccc4c3)O2)c(=O)[nH]c1=O	94	-	0	0	0	-
Nn1c(SCC(=O)Nc2ccc(S(N)(=O)=O)cc2)nnc1-c1ccco1	0	37	0	0	0	0
CN(C)S(=O)(=O)c1ccc(C(=O)Nc2nnc(-c3ccco3)o2)cc1	0	0	0	0	16	0
OC[C@H]1Nc2ccc(C#Cc3ccc(F)cc3)cc2[C@H]2[C@@H]1CCN2Cc1ccc2c(c1)OCO2	0	-	0	0	0	-
COC(=O)c1sc2nc(C)nc(SCC(=O)C(C)(C)C)c2c1C	0	43	0	0	0	0
O=C(NCc1ccccc1F)[C@H]1N[C@H]2c3ccc(-c4ccccc4F)c(=O)n3C[C@H]2[C@@H]1CO	82	-	0	0	0	-
CC1CN(C(=O)/C(C#N)=C2\N=C(NC(=O)c3ccc(F)cc3)c3ccccc32)CC(C)O1 (stereo unspecified)	0	-	0	0	0	-
C[C@@H]1CCCCO[C@@H](CN(C)S(=O)(=O)c2cccs2)[C@H](C)CN([C@@H](C)CO)C(=O)c2cc(NC(=O)c3ccncc3)ccc2O1	?	-	0	0	0	-
C[C@@H]1CCCCO[C@H](CN(C)C)[C@H](C)CN([C@H](C)CO)C(=O)c2cc(NS(C)(=O)=O)ccc2O1	0	-	0	0	0	-
CC=Cc1ccc2n(c1=O)C[C@@H]1[C@@H](CO)[C@H](C(=O)N3CCOCC3)[C@H]2N1CC1CCCC1 (mixture of isomers)	36	-	0	0	0	-
